26 compounds from ChEMBL document CHEMBL4619741, “Screening of chalcone analogs with anti-depressant, anti-inflammatory, analgesic, and COX-2-inhibiting effects” (Bioorg Med Chem Lett, 2020) can be followed below.

Assay [1] has as its system Mus musculus. Briefly: Antidepressant activity in mouse assessed as immobility time at 30 mg/kg, ip by forced swimming test (reference value: 172.3 +/- 9.67 sec). The format is functional.
Assay [2] relates to Mus musculus. Briefly: Antiinflammatory activity against dimethylbenzene-induced ear edema mouse model assessed as inhibition of ear edema at 30 mg/kg, ip pretreated with compounds followed by dimethylbenzene challenge relative to control. The format is functional. The method, boiled down: (§1)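 Intraperitoneal dosing (test agents 30 mg/kg, reference 3 mg/kg) given before topical dimethylbenzene to mouse ear. Ear inflammation was measured by weight (mg), and inhibition was expressed as percent versus control at 60 min.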

Assay [3] has as its system Mus musculus. Briefly: Antidepressant activity in mouse assessed as reduction in duration of immobility at 30 mg/kg, ip relative to control. The format is functional.
Assay [4] relates to Mus musculus. Briefly: Antidepressant activity in mouse assessed as change in norepinephrine level at 30 mg/kg, ip. The assay is classed as functional, organism-based. The method, boiled down:
(§2)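 Mice under stress treated intraperitoneally (30 mg/kg), alongside normal-vehicle and stress-vehicle groups; serotonin, norepinephrine and dopamine levels measured; n = 8 per group; values as mean ± SEM; significance tested against stress vehicle and normal vehicle.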

The test system of assay [5] is Mus musculus. Briefly: Antidepressant activity in mouse assessed as increase in serotonin level at 30 mg/kg, ip. The format is functional, organism-based. The method, boiled down:
as §2

The target in assay [6] is T1, Prostaglandin G/H synthase 1 (Ovis aries, UniProt P05979).
T1 sequence (P05979 whole entry): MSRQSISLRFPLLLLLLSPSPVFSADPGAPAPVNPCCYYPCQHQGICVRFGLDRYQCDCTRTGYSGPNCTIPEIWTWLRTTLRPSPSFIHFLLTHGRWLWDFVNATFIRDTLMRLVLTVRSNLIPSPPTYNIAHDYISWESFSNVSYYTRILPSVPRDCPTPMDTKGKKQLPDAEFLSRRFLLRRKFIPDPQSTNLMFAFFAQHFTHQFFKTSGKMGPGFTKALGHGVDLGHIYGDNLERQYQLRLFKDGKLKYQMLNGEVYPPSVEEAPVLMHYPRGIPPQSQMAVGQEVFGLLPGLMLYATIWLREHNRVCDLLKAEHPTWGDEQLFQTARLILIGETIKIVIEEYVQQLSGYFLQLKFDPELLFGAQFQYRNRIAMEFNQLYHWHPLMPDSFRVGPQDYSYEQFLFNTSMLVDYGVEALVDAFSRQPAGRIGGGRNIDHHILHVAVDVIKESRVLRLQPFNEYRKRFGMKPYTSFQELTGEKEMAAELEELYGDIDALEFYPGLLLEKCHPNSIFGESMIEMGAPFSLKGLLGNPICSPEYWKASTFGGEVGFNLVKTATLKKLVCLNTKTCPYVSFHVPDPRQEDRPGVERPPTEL
Description: Inhibition of ovine COX1 by ELISA. The method, boiled down:
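Ovine COX-1 inhibition followed through enzyme peroxidase activity with a colorimetric enzyme immunoassay kit; IC50 values determined; mean and SD of three measurements.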
In general terms: ELISA stands for enzyme-linked immunosorbent assay.

The subject of assay [7] is Mus musculus. Briefly: Antidepressant activity in mouse assessed as change in dopamine level at 30 mg/kg, ip. The format is functional, organism-based. The method, boiled down: as §2
For assay [8], the system named is Mus musculus. Briefly: Analgesic activity in mouse assessed as inhibition of acetic acid-induced writhing at 3 mg/kg, ip relative to control. The format is functional. In general terms: In writhing tests, fewer writhes than in controls are read as antinociception.
The subject of assay [9] is Mus musculus. Briefly: Antiinflammatory activity against dimethylbenzene-induced ear edema mouse model assessed as inhibition of ear edema at 3 mg/kg, ip pretreated with compounds followed by dimethylbenzene challenge relative to control. The format is functional. The method, boiled down:
as §1

Assay [10] concerns Mus musculus. Briefly: Antidepressant activity in mouse assessed as immobility time at 3 mg/kg, ip by forced swimming test (reference value: 172.3 +/- 9.67 sec). The format is functional.
Assay [11] relates to Mus musculus. Briefly: Antidepressant activity in mouse assessed as reduction in duration of immobility at 3 mg/kg, ip relative to control. The assay is classed as functional.
Assay [12] relates to Mus musculus. Briefly: Antidepressant activity in mouse assessed as change in dopamine level at 3 mg/kg, ip. The assay is classed as functional, organism-based.
The subject of assay [13] is Mus musculus. Briefly: Antidepressant activity in mouse assessed as change in norepinephrine level at 3 mg/kg, ip. The format is functional, organism-based.
Assay [14] has as its system Mus musculus. Briefly: Antidepressant activity in mouse assessed as increase in serotonin level at 3 mg/kg, ip. The assay is classed as functional, organism-based.

Active and inactive are the calls of the source. The rule behind the calls is not given here.

What is called inhibition in vivo is the percentage by which the read-out fell short of the control. As to `COc1ccc(/C=C/C(=O)c2c(C)nc3ccccc3c2-c2ccccc2)cc1O`, the Time in the assay on Mus musculus [1] is recorded as 52.3 s. Moreover, the inhibition in vivo at 30 mg/kg with Mus musculus [2] amounted to 65.5%.
For `Cc1nc2ccccc2c(-c2ccccc2)c1C(=O)/C=C/c1ccc([N+](=O)[O-])cc1`, in the assay with Mus musculus [1], the Time was 46.8 s. Further, the inhibition in vivo at 30 mg/kg was 72.8% in the assay with Mus musculus [3] and 42.9% in the assay on Mus musculus [2].
Turning to `Cc1nc2ccccc2c(-c2ccccc2)c1C(=O)/C=C/c1cccc(O)c1`, the Time in the assay with Mus musculus [1] worked out at 32.8 s. The inhibition in vivo at 30 mg/kg in the assay with Mus musculus [3] turned out to be 80%; in the assay on Mus musculus [2] it was 65.2%.
For the compound `Cc1nc2ccccc2c(-c2ccccc2)c1C(=O)/C=C/c1ccccc1Cl`, in the assay on Mus musculus [1], the Time is listed as 136.3 s. The inhibition in vivo at 30 mg/kg in the assay with Mus musculus [2] was determined as 73.2%.
As to `Cc1nc2ccccc2c(-c2ccccc2)c1C(=O)/C=C/c1ccc(N(C)C)cc1`, in the assay on Mus musculus [1], the Time is 47.5 s. The inhibition in vivo at 30 mg/kg with Mus musculus [2] came out at 69.7%.
`Cc1nc2ccccc2c(-c2ccccc2)c1C(=O)/C=C/c1ccc(F)cc1F`: the Time in the assay with Mus musculus [1] was found to be 51.5 s. The inhibition in vivo at 30 mg/kg in the assay with Mus musculus [2] came out at 65.8%.
Consider `Cc1nc2ccccc2c(-c2ccccc2)c1C(=O)/C=C/c1cccc(Br)c1`, for which the Time in the assay with Mus musculus [1] is recorded as 13.8 s. In addition, the inhibition in vivo at 30 mg/kg stood at 92% in the assay on Mus musculus [3] and 72.9% with Mus musculus [2].
The IC50 is the midpoint of a concentration-inhibition curve. On to `Cc1nc2ccccc2c(-c2ccccc2)c1C(=O)/C=C/c1ccc(C(C)C)cc1`, for which the Time with Mus musculus [1] is 22.8 s. In addition, the inhibition in vivo at 30 mg/kg in the assay with Mus musculus [3] worked out at 86.8%; with Mus musculus [2] it was 76.8%. For the same compound, the outcome with Mus musculus [4] and in the assay on Mus musculus [7] was inactive. Further, the outcome in the assay on Mus musculus [5] was Active. The midpoint of inhibition in assay [6], the IC50, lay at 8.95 µM.
For `Cc1ccccc1/C=C/C(=O)c1c(C)nc2ccccc2c1-c1ccccc1`, in the assay with Mus musculus [1], the Time was 86.3 s. Moreover, the inhibition in vivo at 30 mg/kg in the assay with Mus musculus [2] is 70.9%.
Take `COc1ccc2c(c1)c(CC(=O)O)c(C)n2C(=O)c1ccc(Cl)cc1` [INDOMETHACIN]: the inhibition in vivo at 3 mg/kg is 78.3% in the assay with Mus musculus [8] and 51.1% with Mus musculus [9].
For `Cc1nc2ccccc2c(-c2ccccc2)c1C(=O)/C=C/c1ccc(Br)cc1`, in the assay on Mus musculus [1], the Time is given as 75.8 s. For the same compound, the inhibition in vivo at 30 mg/kg in the assay on Mus musculus [2] stood at 74.1%.
Regarding `Cc1nc2ccccc2c(-c2ccccc2)c1C(=O)/C=C/c1ccc(O)cc1`, the Time with Mus musculus [1] is 79.3 s. Moreover, the inhibition in vivo at 30 mg/kg with Mus musculus [2] turned out to be 78.8%.
For the compound `COc1ccccc1/C=C/C(=O)c1c(C)nc2ccccc2c1-c1ccccc1`, the Time in the assay on Mus musculus [1] amounted to 109.3 s. Further, the inhibition in vivo at 30 mg/kg with Mus musculus [2] is 62.1%.
With `Cc1cccc(/C=C/C(=O)c2c(C)nc3ccccc3c2-c2ccccc2)c1`, the Time with Mus musculus [1] came out at 57.5 s. Also, the inhibition in vivo at 30 mg/kg with Mus musculus [2] stood at 67.1%.
With `Cc1nc2ccccc2c(-c2ccccc2)c1C(=O)/C=C/c1c(Cl)cccc1Cl`, in the assay with Mus musculus [1], the Time came to 52 s. Besides, the inhibition in vivo at 30 mg/kg in the assay on Mus musculus [2] worked out at 46.7%.
On to `Cc1ccc(/C=C/C(=O)c2c(C)nc3ccccc3c2-c2ccccc2)cc1`, for which, in the assay with Mus musculus [1], the Time is given as 63 s. The inhibition in vivo at 30 mg/kg in the assay on Mus musculus [2] stood at 61.3%.
As for `Cc1nc2ccccc2c(-c2ccccc2)c1C(=O)/C=C/c1cccc(F)c1`, the Time in the assay with Mus musculus [1] was found to be 38.3 s. The figures for the inhibition in vivo at 30 mg/kg with Mus musculus [3] and in the assay on Mus musculus [2] were 77.8% and 69.2%, respectively.
As to `Cc1nc2ccccc2c(-c2ccccc2)c1C(=O)/C=C/c1ccccc1Br`, the Time in the assay on Mus musculus [1] is 60.3 s. In addition, the inhibition in vivo at 30 mg/kg in the assay with Mus musculus [2] stood at 55%.
As for `Cc1nc2ccccc2c(-c2ccccc2)c1C(=O)/C=C/c1ccc(Cl)cc1Cl`, in the assay on Mus musculus [1], the Time is given as 31.5 s. For the same compound, the figures for the inhibition in vivo at 30 mg/kg with Mus musculus [3] and in the assay on Mus musculus [2] were 81% and 81.3%, respectively.
Consider `Cc1nc2ccccc2c(-c2ccccc2)c1C(=O)/C=C/c1ccccc1F`, for which, in the assay with Mus musculus [1], the Time came out at 49.3 s. Moreover, the inhibition in vivo at 30 mg/kg with Mus musculus [2] amounted to 81.2%.
Take `Cc1nc2ccccc2c(-c2ccccc2)c1C(=O)/C=C/c1ccc(F)cc1`: in the assay on Mus musculus [1], the Time is on record as 25.8 s. The results for the inhibition in vivo at 30 mg/kg with Mus musculus [3] and with Mus musculus [2] were 85% and 88.3%, respectively. Also, the outcome in the assay with Mus musculus [4] and in the assay with Mus musculus [7] was inactive. Also, the result with Mus musculus [5] was Active. Moreover, the 50% inhibitory concentration (IC50) in assay [6] worked out at 10.2 µM.
Turning to `CNCCC(Oc1ccc(C(F)(F)F)cc1)c1ccccc1` (stereo unspecified) [FLUOXETINE], the Time in the assay with Mus musculus [10] is 88.1 s. For the same compound, the inhibition in vivo at 3 mg/kg in the assay with Mus musculus [11] worked out at 48.9%. Also, the result with Mus musculus [12] and in the assay with Mus musculus [13] was inactive. The result in the assay on Mus musculus [14] was Active.
Turning to `COc1cccc(/C=C/C(=O)c2c(C)nc3ccccc3c2-c2ccccc2)c1`, in the assay on Mus musculus [1], the Time came out at 48.5 s. Besides, the inhibition in vivo at 30 mg/kg in the assay on Mus musculus [2] is 74.6%.
Turning to `Cc1nc2ccccc2c(-c2ccccc2)c1C(=O)/C=C/c1cccc(Cl)c1`, the Time in the assay on Mus musculus [1] stood at 48.5 s. Also, in the assay with Mus musculus [2], the inhibition in vivo at 30 mg/kg worked out at 53.6%.
On to `Cc1nc2ccccc2c(-c2ccccc2)c1C(=O)/C=C/c1ccc(Cl)cc1`, for which the Time in the assay on Mus musculus [1] amounted to 29.3 s. For the same compound, the inhibition in vivo at 30 mg/kg in the assay with Mus musculus [3] worked out at 83%; in the assay on Mus musculus [2], 85.5%.
Consider `COc1ccc(/C=C/C(=O)c2c(C)nc3ccccc3c2-c2ccccc2)cc1`, for which the Time in the assay on Mus musculus [1] came out at 83.5 s. In the assay on Mus musculus [2], the inhibition in vivo at 30 mg/kg turned out to be 66.7%.
